Results from ChEMBL document CHEMBL4346654 (Eur J Med Chem, 2019).
Values after ≈ are worked out from the molar mass of the structure shown.

Assays:
Type in all cases: functional
Streptococcus pneumoniae [1] = assay: Antibacterial activity against penicillin-susceptible Streptococcus pneumoniae PU 09 expressing mef gene assessed as reduction in microbial growth by CLSI based two-fold broth dilution method
Streptococcus pneumoniae [2] = assay: Bactericidal activity against penicillin-susceptible Streptococcus pneumoniae PU 09 expressing mef gene pretreated followed by subculture in absence of compound measured after 24 hrs
In short: (§1)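 Isolates were identified by 16S rDNA sequencing. MIC was determined by CLSI-recommended two-fold broth dilution. For MBC, samples from 1–8 fold MIC were transferred to culture medium and subcultured for 24 h without antibiotic.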

Streptococcus pneumoniae [3] = assay: Selectivity ratio of MBC to MIC for penicillin-susceptible Streptococcus pneumoniae PU 09 expressing mef gene; in short: as §1
Streptococcus pyogenes [4] = assay: Bactericidal activity against MLS-resistant Streptococcus pyogenes 01-968 expressing inducible ermB gene pretreated followed by subculture in absence of compound measured after 24 hrs
In short: (§2)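 MBC assay. Following MIC determination by CLSI standard two-fold broth dilution, samples at 1–8 fold MIC were transferred to fresh culture medium. They were subcultured for 24 h without antibiotic. Isolates were identified by 16S rDNA sequencing. S. aureus ATCC 29213 was used as a control strain.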

Staphylococcus aureus [5] = assay: Bactericidal activity against MLS/methicillin-resistant Staphylococcus aureus PU 32 expressing inducible ermA gene pretreated followed by subculture in absence of compound measured after 24 hrs; in short: as §2
Streptococcus pyogenes [6] = assay: Selectivity ratio of MBC to MIC for MLS-resistant Streptococcus pyogenes 01-968 expressing inducible ermB gene
In short: (§3)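 MBC/MIC ratio. MIC was measured by CLSI standard two-fold broth dilution. MBC was measured by transferring samples at 1–8 fold MIC to culture medium and subculturing for 24 h without antibiotic. Isolates were identified by 16S rDNA sequencing.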

Staphylococcus aureus [7] = assay: Selectivity ratio of MBC to MIC for MLS-resistant Staphylococcus aureus PU 20 expressing constitutive ermC gene; in short: as §3
Staphylococcus aureus [8] = assay: Bactericidal activity against MLS-resistant Staphylococcus aureus PU 20 expressing constitutive ermC gene pretreated followed by subculture in absence of compound measured after 24 hrs; in short: as §2
Haemophilus influenzae [9] = assay: Bactericidal activity against azithromycin-susceptible Haemophilus influenzae ATCC 49247 pretreated followed by subculture in absence of compound measured after 24 hrs; in short: as §1
Haemophilus influenzae [10] = assay: Antibacterial activity against azithromycin-susceptible Haemophilus influenzae ATCC 49247 assessed as reduction in microbial growth by CLSI based two-fold broth dilution method
Streptococcus pneumoniae [11] = assay: Antibacterial activity against Streptococcus pneumoniae 07P390 expressing constitutive ermB gene assessed as reduction in microbial growth by CLSI based two-fold broth dilution method
Staphylococcus aureus [12] = assay: Antibacterial activity against MLS-resistant Staphylococcus aureus PU 20 expressing constitutive ermC gene assessed as reduction in microbial growth by CLSI based two-fold broth dilution method
Streptococcus pneumoniae [13] = assay: Antibacterial activity against erythromycin-susceptible Streptococcus pneumoniae ATCC49619 assessed as reduction in microbial growth by CLSI based two-fold broth dilution method
Haemophilus influenzae [14] = assay: Selectivity ratio of MBC to MIC for azithromycin-susceptible Haemophilus influenzae ATCC 49247; in short: as §1
Streptococcus pyogenes [15] = assay: Antibacterial activity against MLS-resistant Streptococcus pyogenes 01-968 expressing inducible ermB gene assessed as reduction in microbial growth by CLSI based two-fold broth dilution method
Streptococcus pneumoniae [16] = assay: Bactericidal activity against erythromycin-susceptible Streptococcus pneumoniae ATCC49619 pretreated followed by subculture in absence of compound measured after 24 hrs; in short: as §1
Staphylococcus aureus [17] = assay: Antibacterial activity against MLS-resistant Staphylococcus aureus PU 32 expressing inducible ermA gene assessed as reduction in microbial growth by CLSI based two-fold broth dilution method
Streptococcus pneumoniae [18] = assay: Selectivity ratio of MBC to MIC for erythromycin-susceptible Streptococcus pneumoniae ATCC49619; in short: as §1
Staphylococcus aureus [19] = assay: Selectivity ratio of MBC to MIC for MLS/methicillin-resistant Staphylococcus aureus PU 32 expressing inducible ermA gene; in short: as §3
Streptococcus pneumoniae [20] = assay: Selectivity ratio of MBC to MIC for Streptococcus pneumoniae 07P390 expressing constitutive ermB gene; in short: as §1
Streptococcus pneumoniae [21] = assay: Bactericidal activity against Streptococcus pneumoniae 07P390 expressing constitutive ermB gene pretreated followed by subculture in absence of compound measured after 24 hrs; in short: as §1

SMILES | MIC (Streptococcus pneumoniae [1]) [µg/mL] | MBC (Streptococcus pneumoniae [2]) [µg/mL] | Selectivity ratio (Streptococcus pneumoniae [3]) | MBC (Streptococcus pyogenes [4]) [µg/mL] | MBC (Staphylococcus aureus [5]) [µg/mL] | Selectivity ratio (Streptococcus pyogenes [6]) | Selectivity ratio (Staphylococcus aureus [7]) | MBC (Staphylococcus aureus [8]) [µg/mL] | MBC (Haemophilus influenzae [9]) [µg/mL] | MIC (Haemophilus influenzae [10]) [µg/mL] | MIC (Streptococcus pneumoniae [11]) [µg/mL] | MIC (Staphylococcus aureus [12]) [µg/mL] | MIC (Streptococcus pneumoniae [13]) [µg/mL] | Selectivity ratio (Haemophilus influenzae [14]) | MIC (Streptococcus pyogenes [15]) [µg/mL] | MBC (Streptococcus pneumoniae [16]) [µg/mL] | MIC (Staphylococcus aureus [17]) [µg/mL] | Selectivity ratio (Streptococcus pneumoniae [18]) | Selectivity ratio (Staphylococcus aureus [19]) | Selectivity ratio (Streptococcus pneumoniae [20]) | also measured
CC[C@H]1OC(=O)[C@@](C)(F)C(=O)[C@H](C)[C@@H](O[C@@H]2O[C@H](C)C[C@H](N(C)C)[C@H]2O)[C@](C)(OC)C[C@@H](C)/C(=N\OCC#Cc2cncc3ccccc23)[C@H](C)[C@H]2OC(=O)O[C@@]21C | 8 | 8 (≈ 9.85 µM) | 1 | > 4 | > 32 | >8 | >4 | > 256 | 128 (≈ 158 µM) | 64 | > 32 | 64 | 2 | 2 | 0.5 | 4 (≈ 4.93 µM) | 4 | 2 | >8 | – | –
CC[C@H]1OC(=O)[C@@](C)(F)C(=O)[C@H](C)[C@@H](O[C@@H]2O[C@H](C)C[C@H](N(C)C)[C@H]2O)[C@](C)(OC)C[C@@H](C)/C(=N\OCC#Cc2ccc3c(c2)c(=O)c(C(=O)O)cn3C2CC2)[C@H](C)[C@H]2OC(=O)O[C@@]21C | 2 | 4 (≈ 4.39 µM) | 2 | 2 (≈ 2.19 µM) | 4 (≈ 4.39 µM) | 8 | 4 | 128 (≈ 140 µM) | 16 (≈ 17.5 µM) | 8 | 4 | 32 | 0.25 | 2 | 0.25 | 0.5 (≈ 0.548 µM) | 1 | 2 | 4 | 8 | MBC (Streptococcus pneumoniae [21]): 32 µg/mL (≈ 35.1 µM)
CC[C@H]1OC(=O)[C@@](C)(F)C(=O)[C@H](C)[C@@H](O[C@@H]2O[C@H](C)C[C@H](N(C)C)[C@H]2O)[C@](C)(OC)C[C@@H](C)/C(=N\OCCCc2ccc3c(c2)c(=O)c(C(=O)O)cn3C2CC2)[C@H](C)[C@H]2OC(=O)O[C@@]21C | 2 | 2 (≈ 2.18 µM) | 1 | > 1 | 8 (≈ 8.73 µM) | >8 | 2 | 128 (≈ 140 µM) | 32 (≈ 34.9 µM) | 16 | 8 | 64 | 0.125 | 2 | 0.125 | 0.25 (≈ 0.273 µM) | 4 | 2 | 2 | 2 | MBC (Streptococcus pneumoniae [21]): 16 µg/mL (≈ 17.5 µM)
CC[C@H]1OC(=O)[C@@](C)(F)C(=O)[C@H](C)[C@@H](O[C@@H]2O[C@H](C)C[C@H](N(C)C)[C@H]2O)[C@](C)(OC/C=C/c2ccc3c(c2)c(=O)c(C(=O)O)cn3C2CC2)C[C@@H](C)/C(=N\OC)[C@H](C)[C@H]2OC(=O)O[C@@]21C | 2 | 2 (≈ 2.19 µM) | 1 | 0.25 (≈ 0.274 µM) | 2 (≈ 2.19 µM) | 8 | 2 | 128 (≈ 140 µM) | 4 (≈ 4.38 µM) | 2 | 1 | 64 | 0.125 | 2 | 0.031 | 0.25 (≈ 0.274 µM) | 0.25 | 2 | 8 | 8 | MBC (Streptococcus pneumoniae [21]): 8 µg/mL (≈ 8.75 µM)
